In brackets after ≈: the same amount, converted by molar mass.
Legend:
Vaccinia virus [1] = assay: Antiviral activity against Vaccinia virus in human E6SM cells assessed as reduction of virus-induced cytopathogenicity; assay type: functional; conditions: Orthopoxvirus vaccinia
Procedure, shortened: (§1)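 Confluent cell monolayers (E6SM, HEL, HeLa or Vero, per line) inoculated with 100 CCID50 virus; 1 h adsorption, residual virus removed, then incubated with compound at 400, 200, 100 … µg/ml. Cytopathicity scored once complete in untreated virus controls; MIC = concentration inhibiting virus-induced cytopathicity.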

Vaccinia virus [2] = assay: Antiviral activity against Vaccinia virus in human HEL cells assessed as reduction of virus-induced cytopathogenicity; assay type: functional; conditions: Orthopoxvirus vaccinia; procedure, shortened: as §1

Q: How did the MIC (Vaccinia virus [1]) turn out when `CNC(=S)Nc1ccc(-c2nnc(SCc3ccccc3)n2C)cc1` was run?
A: The MIC was greater than 16 µg/mL.

Q: What about the MIC (Vaccinia virus [2]) of the same compound?
A: The MIC was greater than 16 µg/mL.

Q: For `CCCCCCNC(=S)Nc1ccc(-c2n[nH]c(=S)n2-c2ccccc2)cc1`, which MIC (Vaccinia virus [1]) is on record?
A: Its MIC is greater than 16 µg/mL.

Q: What about the MIC (Vaccinia virus [2]) of the same compound?
A: The MIC was greater than 16 µg/mL.

Q: Which results are given for `Nc1ccc(OCc2n[nH]c(=S)n2-c2ccccc2)cc1`?
A: MIC (Vaccinia virus [1]): > 400 µg/mL; MIC (Vaccinia virus [2]): > 400 µg/mL

Q: Which MIC (Vaccinia virus [1]) does the source give for `C=CCn1c(COc2ccc(NC(=S)NC)cc2)n[nH]c1=S` here?
A: The MIC was greater than 400 µg/mL.

Q: And the MIC (Vaccinia virus [2])?
A: The MIC was greater than 400 µg/mL.

Q: Which MIC (Vaccinia virus [1]) does the source give for `C=CCNC(=S)Nc1ccc(OCc2n[nH]c(=S)n2CC=C)cc1` here?
A: Its MIC is 240 µg/mL (≈ 664 µM).

Q: And the MIC (Vaccinia virus [2])?
A: Its MIC is 240 µg/mL (≈ 664 µM).

Q: How did the MIC (Vaccinia virus [1]) turn out when `CCNC(=S)Nc1ccc(-c2n[nH]c(=S)n2-c2ccccc2)cc1` was run?
A: The MIC was greater than 3.2 µg/mL.

Q: And the MIC (Vaccinia virus [2])?
A: The MIC was greater than 3.2 µg/mL.

Q: Which MIC (Vaccinia virus [1]) does the source give for `CNC(=S)Nc1ccc(OCc2n[nH]c(=S)n2-c2ccccc2)cc1` here?
A: Its MIC is greater than 400 µg/mL.

Q: What about the MIC (Vaccinia virus [2]) of the same compound?
A: Its MIC is greater than 400 µg/mL.

Q: How did the MIC (Vaccinia virus [1]) turn out when `CCCCCCNC(=S)Nc1ccc(-c2n[nH]c(=S)n2CCCCCC)cc1` was run?
A: The MIC was greater than 3.2 µg/mL.

Q: And the MIC (Vaccinia virus [2])?
A: Its MIC is greater than 3.2 µg/mL.

Q: What does the source list for `CCn1c(COc2ccc(NC(=S)NC)cc2)n[nH]c1=S`?
A: MIC (Vaccinia virus [1]): > 400 µg/mL; MIC (Vaccinia virus [2]): > 400 µg/mL

Q: What does the source list for `CCNC(=S)Nc1ccc(OCc2n[nH]c(=S)n2C)cc1`?
A: MIC (Vaccinia virus [1]): > 400 µg/mL; MIC (Vaccinia virus [2]): > 400 µg/mL

Q: `Nc1nc2c(ncn2COCCO)c(=O)[nH]1` [ACYCLOVIR] was tested. Which MIC (Vaccinia virus [1]) did it give?
A: Its MIC is greater than 400 µg/mL.

Q: What about the MIC (Vaccinia virus [2]) of the same compound?
A: The MIC was greater than 400 µg/mL.

Q: Which results are given for `Cn1c(-c2ccc(NC(=S)Nc3ccccc3)cc2)n[nH]c1=S`?
A: MIC (Vaccinia virus [1]): > 80 µg/mL; MIC (Vaccinia virus [2]): > 80 µg/mL

Q: `CNC(=S)Nc1ccc(-c2n[nH]c(=S)n2-c2ccccc2)cc1` was tested. Which MIC (Vaccinia virus [1]) did it give?
A: Its MIC is greater than 80 µg/mL.

Q: And the MIC (Vaccinia virus [2])?
A: Its MIC is greater than 80 µg/mL.

Q: For `Cn1c(COc2ccc(N)cc2)n[nH]c1=S`, which MIC (Vaccinia virus [1]) is on record?
A: The MIC was 240 µg/mL (≈ 1020 µM).

Q: What about the MIC (Vaccinia virus [2]) of the same compound?
A: The MIC was 240 µg/mL (≈ 1020 µM).

Q: With `C=CCNC(=S)Nc1ccc(-c2n[nH]c(=S)n2CC=C)cc1` as the compound, how does the MIC (Vaccinia virus [1]) read?
A: The MIC was greater than 400 µg/mL.

Q: What about the MIC (Vaccinia virus [2]) of the same compound?
A: The MIC was greater than 80 µg/mL.

Q: How did the MIC (Vaccinia virus [1]) turn out when `CCNC(=S)Nc1ccc(OCc2n[nH]c(=S)n2CC)cc1` was run?
A: The MIC was 240 µg/mL (≈ 711 µM).

Q: And the MIC (Vaccinia virus [2])?
A: Its MIC is 240 µg/mL (≈ 711 µM).

Q: Which MIC (Vaccinia virus [1]) does the source give for `C=CCn1c(COc2ccc(NC(=S)NCC)cc2)n[nH]c1=S` here?
A: The MIC was greater than 400 µg/mL.

Q: What about the MIC (Vaccinia virus [2]) of the same compound?
A: The MIC was greater than 400 µg/mL.

Q: How did the MIC (Vaccinia virus [1]) turn out when `CCCCCCNC(=S)Nc1ccc(-c2n[nH]c(=S)n2C)cc1` was run?
A: The MIC was 80 µg/mL (≈ 229 µM).

Q: What about the MIC (Vaccinia virus [2]) of the same compound?
A: Its MIC is 80 µg/mL (≈ 229 µM).

Q: Which results are given for `C=CCNC(=S)Nc1ccc(-c2n[nH]c(=S)n2CCCCCC)cc1`?
A: MIC (Vaccinia virus [1]): > 16 µg/mL; MIC (Vaccinia virus [2]): > 16 µg/mL

Q: For `CNC(=S)Nc1ccc(-c2n[nH]c(=S)n2C)cc1`, which MIC (Vaccinia virus [1]) is on record?
A: Its MIC is 240 µg/mL (≈ 859 µM).

Q: And the MIC (Vaccinia virus [2])?
A: Its MIC is 240 µg/mL (≈ 859 µM).

Q: What does the source list for `CCn1c(COc2ccc(N)cc2)n[nH]c1=S`?
A: MIC (Vaccinia virus [1]): 240 µg/mL (≈ 959 µM); MIC (Vaccinia virus [2]): 240 µg/mL (≈ 959 µM)

Q: What does the source list for `O=c1[nH]c(=O)n([C@H]2C[C@H](O)[C@@H](CO)O2)cc1/C=C/Br` [BRIVUDINE]?
A: MIC (Vaccinia virus [1]): 3.2 µg/mL (≈ 9.61 µM); MIC (Vaccinia virus [2]): 3.2 µg/mL (≈ 9.61 µM)

Q: For `C=CCNC(=S)Nc1ccc(-c2n[nH]c(=S)n2-c2ccccc2)cc1`, which MIC (Vaccinia virus [1]) is on record?
A: The MIC was greater than 80 µg/mL.

Q: What about the MIC (Vaccinia virus [2]) of the same compound?
A: Its MIC is greater than 80 µg/mL.

Q: For `Nc1nc2c(ncn2COC(CO)CO)c(=O)[nH]1` [GANCICLOVIR], which MIC (Vaccinia virus [1]) is on record?
A: The MIC was greater than 100 µg/mL.

Q: What about the MIC (Vaccinia virus [2]) of the same compound?
A: Its MIC is greater than 100 µg/mL.

Q: For `C=CCn1c(COc2ccc(NC(=S)Nc3ccccc3)cc2)n[nH]c1=S`, which MIC (Vaccinia virus [1]) is on record?
A: Its MIC is greater than 80 µg/mL.

Q: And the MIC (Vaccinia virus [2])?
A: The MIC was greater than 80 µg/mL.

Q: Which results are given for `C=CCNC(=S)Nc1ccc(-c2n[nH]c(=S)n2CCc2ccccc2)cc1`?
A: MIC (Vaccinia virus [1]): > 80 µg/mL; MIC (Vaccinia virus [2]): > 80 µg/mL

Q: What does the source list for `C=CCNC(=S)Nc1ccc(OCc2n[nH]c(=S)n2C)cc1`?
A: MIC (Vaccinia virus [1]): > 400 µg/mL; MIC (Vaccinia virus [2]): > 400 µg/mL

Q: With `C=CCNC(=S)Nc1ccc(-c2nnc(SCc3ccc(Cl)cc3Cl)n2C)cc1` as the compound, how does the MIC (Vaccinia virus [1]) read?
A: The MIC was greater than 16 µg/mL.

Q: What about the MIC (Vaccinia virus [2]) of the same compound?
A: The MIC was greater than 16 µg/mL.

Q: What does the source list for `C=CCNC(=S)Nc1ccc(-c2n[nH]c(=S)n2CC)cc1`?
A: MIC (Vaccinia virus [1]): 240 µg/mL (≈ 751 µM); MIC (Vaccinia virus [2]): 240 µg/mL (≈ 751 µM)

Q: Which MIC (Vaccinia virus [1]) does the source give for `S=C(Nc1ccccc1)Nc1ccc(-c2n[nH]c(=S)n2-c2ccccc2)cc1` here?
A: Its MIC is greater than 80 µg/mL.

Q: What about the MIC (Vaccinia virus [2]) of the same compound?
A: Its MIC is greater than 80 µg/mL.

Q: Which results are given for `C=CCn1c(-c2ccc(NC(=S)NC)cc2)n[nH]c1=S`?
A: MIC (Vaccinia virus [1]): 240 µg/mL (≈ 786 µM); MIC (Vaccinia virus [2]): 240 µg/mL (≈ 786 µM)

Q: What does the source list for `C=CCNC(=S)Nc1ccc(OCc2n[nH]c(=S)n2-c2ccccc2)cc1`?
A: MIC (Vaccinia virus [1]): 240 µg/mL (≈ 604 µM); MIC (Vaccinia virus [2]): 240 µg/mL (≈ 604 µM)

Q: With `CCCCCCNC(=S)Nc1ccc(-c2n[nH]c(=S)n2CC)cc1` as the compound, how does the MIC (Vaccinia virus [1]) read?
A: The MIC was greater than 80 µg/mL.

Q: What about the MIC (Vaccinia virus [2]) of the same compound?
A: Its MIC is greater than 80 µg/mL.

Q: What does the source list for `C=CCn1c(-c2ccc(NC(=S)Nc3ccccc3)cc2)n[nH]c1=S`?
A: MIC (Vaccinia virus [1]): > 16 µg/mL; MIC (Vaccinia virus [2]): > 16 µg/mL

Q: `C=CCNC(=S)Nc1ccc(OCc2n[nH]c(=S)n2CC)cc1` was tested. Which MIC (Vaccinia virus [1]) did it give?
A: Its MIC is 240 µg/mL (≈ 687 µM).

Q: And the MIC (Vaccinia virus [2])?
A: The MIC was 240 µg/mL (≈ 687 µM).

Q: For `NC(=O)c1ncn([C@@H]2O[C@H](CO)[C@@H](O)[C@H]2O)n1` [RIBAVIRIN], which MIC (Vaccinia virus [1]) is on record?
A: Its MIC is 48 µg/mL (≈ 197 µM).

Q: What about the MIC (Vaccinia virus [2]) of the same compound?
A: Its MIC is 48 µg/mL (≈ 197 µM).

Q: `CCNC(=S)Nc1ccc(-c2n[nH]c(=S)n2C)cc1` was tested. Which MIC (Vaccinia virus [1]) did it give?
A: Its MIC is 240 µg/mL (≈ 818 µM).

Q: What about the MIC (Vaccinia virus [2]) of the same compound?
A: The MIC was 240 µg/mL (≈ 818 µM).

Q: What does the source list for `C=CCNC(=S)Nc1ccc(-c2nnc(SCc3ccc(Cl)cc3Cl)n2-c2ccccc2)cc1`?
A: MIC (Vaccinia virus [1]): > 16 µg/mL; MIC (Vaccinia virus [2]): > 16 µg/mL

Q: With `CCNC(=S)Nc1ccc(OCc2n[nH]c(=S)n2-c2ccccc2)cc1` as the compound, how does the MIC (Vaccinia virus [1]) read?
A: Its MIC is greater than 400 µg/mL.

Q: And the MIC (Vaccinia virus [2])?
A: Its MIC is greater than 400 µg/mL.

Q: Which results are given for `S=C(Nc1ccc(Cl)cc1)Nc1ccc(-c2n[nH]c(=S)n2-c2ccccc2)cc1`?
A: MIC (Vaccinia virus [1]): > 16 µg/mL; MIC (Vaccinia virus [2]): > 16 µg/mL

Q: Which results are given for `CCn1c(COc2ccc(NC(=S)Nc3ccccc3)cc2)n[nH]c1=S`?
A: MIC (Vaccinia virus [1]): > 80 µg/mL; MIC (Vaccinia virus [2]): > 80 µg/mL

Q: How did the MIC (Vaccinia virus [1]) turn out when `Cn1c(COc2ccc(NC(=S)Nc3ccccc3)cc2)n[nH]c1=S` was run?
A: The MIC was greater than 80 µg/mL.

Q: And the MIC (Vaccinia virus [2])?
A: The MIC was greater than 80 µg/mL.

Q: For `C=CCn1c(COc2ccc(N)cc2)n[nH]c1=S`, which MIC (Vaccinia virus [1]) is on record?
A: The MIC was greater than 400 µg/mL.

Q: What about the MIC (Vaccinia virus [2]) of the same compound?
A: Its MIC is greater than 400 µg/mL.

Q: For `CNC(=S)Nc1ccc(OCc2n[nH]c(=S)n2C)cc1`, which MIC (Vaccinia virus [1]) is on record?
A: Its MIC is greater than 400 µg/mL.

Q: What about the MIC (Vaccinia virus [2]) of the same compound?
A: The MIC was greater than 400 µg/mL.

Q: For `C=CCNC(=S)Nc1ccc(-c2n[nH]c(=S)n2C)cc1`, which MIC (Vaccinia virus [1]) is on record?
A: The MIC was 240 µg/mL (≈ 786 µM).

Q: What about the MIC (Vaccinia virus [2]) of the same compound?
A: The MIC was 240 µg/mL (≈ 786 µM).

Q: With `S=C(Nc1ccccc1)Nc1ccc(OCc2n[nH]c(=S)n2-c2ccccc2)cc1` as the compound, how does the MIC (Vaccinia virus [1]) read?
A: Its MIC is greater than 80 µg/mL.

Q: What about the MIC (Vaccinia virus [2]) of the same compound?
A: Its MIC is greater than 80 µg/mL.

Reference: ChEMBL document CHEMBL1149790, “Synthesis of some novel thiourea derivatives obtained from 5-[(4-aminophenoxy)methyl]-4-alkyl/aryl-2,4-dihydro-3H-1,2,4-triazole-3-thiones and evaluation as antiviral/anti-HIV and anti-tuberculosis agents” (Eur J Med Chem, 2008)
